In ChEMBL document CHEMBL2016473, “Synthesis of new opioid derivatives with a propellane skeleton and their pharmacology. Part 2: Propellane derivatives with an amide side chain” (Bioorg Med Chem Lett, 2012):
pKi: −log10 of the molar value.

Tests used:
[1] = target: Mu-type opioid receptor (Mus musculus, UniProt P42866); test: Displacement of [3H]DAMGO from mu opioid receptor in mouse whole brain without cerebellum
Outline: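 Competitive binding against [3H]DAMGO as the mu radioligand, on membranes from mouse whole brain with the cerebellum removed. Run in duplicate, with results reported as Ki.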

[2] = target: Delta-type opioid receptor (Mus musculus, UniProt P32300); test: Displacement of [3H]DPDPE from delta opioid receptor in mouse whole brain without cerebellum
Outline: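 Competitive binding against [3H]DPDPE as the delta radioligand, on membranes from mouse whole brain with the cerebellum removed. Run in duplicate, with results reported as Ki.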

[3] = target: Kappa-type opioid receptor (Cavia porcellus, UniProt P41144); test: Displacement of [3H]U69593 from kappa opioid receptor in guinea pig cerebellum
Outline: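 Competitive binding against [3H]U-69,593 as the kappa radioligand, on guinea pig cerebellum membranes. Run in duplicate, with results reported as Ki.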

[4] = Selectivity ratio of Ki for mouse mu opioid receptor to Ki for guinea pig kappa opioid receptor
[5] = Selectivity ratio of Ki for mouse delta opioid receptor to Ki for guinea pig kappa opioid receptor

Kappa-type opioid receptor, sequence (P41144 whole entry): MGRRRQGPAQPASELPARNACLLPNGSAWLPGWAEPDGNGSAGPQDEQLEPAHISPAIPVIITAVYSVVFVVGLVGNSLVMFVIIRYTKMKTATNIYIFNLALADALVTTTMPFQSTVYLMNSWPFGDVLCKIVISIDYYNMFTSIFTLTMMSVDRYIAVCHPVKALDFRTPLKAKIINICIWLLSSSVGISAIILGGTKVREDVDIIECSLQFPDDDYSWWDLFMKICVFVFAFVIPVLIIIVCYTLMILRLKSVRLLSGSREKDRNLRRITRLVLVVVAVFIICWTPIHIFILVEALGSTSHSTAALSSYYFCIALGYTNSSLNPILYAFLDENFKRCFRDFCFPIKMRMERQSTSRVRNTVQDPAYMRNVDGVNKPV
Mu-type opioid receptor, sequence (P42866 whole entry): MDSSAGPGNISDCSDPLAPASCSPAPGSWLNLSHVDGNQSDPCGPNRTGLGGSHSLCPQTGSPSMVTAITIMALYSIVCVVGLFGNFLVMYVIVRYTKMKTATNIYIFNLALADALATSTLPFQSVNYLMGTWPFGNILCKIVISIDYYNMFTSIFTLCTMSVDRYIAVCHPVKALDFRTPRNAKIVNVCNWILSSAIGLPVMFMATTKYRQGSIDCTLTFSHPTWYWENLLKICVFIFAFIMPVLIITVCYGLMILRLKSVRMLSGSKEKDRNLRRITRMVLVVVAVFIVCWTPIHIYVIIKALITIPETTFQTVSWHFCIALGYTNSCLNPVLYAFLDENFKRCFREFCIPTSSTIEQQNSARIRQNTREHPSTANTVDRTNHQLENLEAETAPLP
Delta-type opioid receptor, sequence (P32300 whole entry, looked up): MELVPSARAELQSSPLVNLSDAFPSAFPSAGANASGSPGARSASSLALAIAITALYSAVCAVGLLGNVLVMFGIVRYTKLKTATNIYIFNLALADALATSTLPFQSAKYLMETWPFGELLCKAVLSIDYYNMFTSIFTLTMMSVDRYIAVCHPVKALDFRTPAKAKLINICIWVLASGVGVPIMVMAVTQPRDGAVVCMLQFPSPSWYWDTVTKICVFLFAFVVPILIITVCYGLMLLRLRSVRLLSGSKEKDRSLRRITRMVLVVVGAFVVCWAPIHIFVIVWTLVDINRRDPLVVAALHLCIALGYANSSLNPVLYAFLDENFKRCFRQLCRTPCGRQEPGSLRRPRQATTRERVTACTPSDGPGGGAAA

Compound	pKi [1]	pKi [2]	pKi [3]	Ratio Ki [4]	Ratio Ki [5]
O=C(Nc1ccccc1)[C@@H]1CCC23CCN(CC4CC4)CC2(Cc2ccc(O)cc23)C1 (stereo not given in full)	7.10	6.55	7.87	5.95	21
O=C(NCCc1ccccc1)[C@@H]1CCC23CCN(CC4CC4)CC2(Cc2ccc(O)cc23)C1 (stereo not given in full)	7.27	< 6.00	6.77	0.32	–
O=C(NCc1ccccc1)C1=CCC23CCN(CC4CC4)CC2(C1)Cc1ccc(O)cc13 (stereo not given)	7.47	6.53	7.14	0.47	4.1
O=C(NCCc1ccccc1)[C@H]1CCC23CCN(CC4CC4)CC2(Cc2ccc(O)cc23)C1 (stereo not given in full)	6.34	< 6.00	6.19	0.71	–
CN(C(=O)/C=C/c1ccoc1)[C@@H]1CCC23Cc4ccc(O)cc4C2(CCN(CC2CC2)C3)C1 (stereo not given in full)	7.91	6.92	8.46	3.56	35.3
CN(C(=O)CCc1ccccc1)[C@@H]1CCC23Cc4ccc(O)cc4C2(CCN(CC2CC2)C3)C1 (stereo not given in full)	7.50	7.19	7.79	1.95	3.98
O=C(Nc1ccccc1)C1=CCC23CCN(CC4CC4)CC2(C1)Cc1ccc(O)cc13 (stereo not given)	7.91	6.72	7.33	0.27	4.11
O=C(Nc1ccccc1)[C@H]1CCC23CCN(CC4CC4)CC2(Cc2ccc(O)cc23)C1 (stereo not given in full)	7.09	6.68	6.97	0.75	1.92
O=C(NCc1ccccc1)[C@H]1CCC23CCN(CC4CC4)CC2(Cc2ccc(O)cc23)C1 (stereo not given in full)	6.95	< 6.00	< 6.00	–	–
CN(C(=O)CCc1ccccc1)[C@H]1CCC23Cc4ccc(O)cc4C2(CCN(CC2CC2)C3)C1 (stereo not given in full)	8.91	7.35	8.15	0.17	6.24
CN(C(=O)/C=C/c1ccoc1)[C@H]1CCC23Cc4ccc(O)cc4C2(CCN(CC2CC2)C3)C1 (stereo not given in full)	8.66	7.46	9.08	2.65	42.2
O=C(NCc1ccccc1)[C@@H]1CCC23CCN(CC4CC4)CC2(Cc2ccc(O)cc23)C1 (stereo not given in full)	6.97	< 6.00	7.72	5.52	–
O=C(NCCc1ccccc1)C1=CCC23CCN(CC4CC4)CC2(C1)Cc1ccc(O)cc13 (stereo not given)	7.44	6.39	6.60	0.14	1.63
